Measured values from ChEMBL document CHEMBL3352330, “Discovery of azetidine based ene-amides as potent bacterial enoyl ACP reductase (FabI) inhibitors” (Eur J Med Chem, 2014).
Values after ≈ are worked out from the molar mass of the structure shown.

Tests used:
Staphylococcus aureus [1] = assay: Antibacterial activity against methicillin-sensitive Staphylococcus aureus ATCC 29213 after 16 to 20 hrs by broth microdilution method; format: functional
How it was run: (§1)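 Broth microdilution in MHB, serial two-fold compound dilutions; final inoculum 5 × 10⁵ CFU/mL; broth, compound and organism controls in duplicate; S. aureus ATCC 29213 as quality control strain; incubation 35 °C, 16–20 h, ambient air; growth read by unaided eye with viewing device, end point set against no-antibiotic control wells.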

Staphylococcus aureus [2] = assay: Antibacterial activity against methicillin-resistant Staphylococcus aureus ATCC 33591 after 16 to 20 hrs by broth microdilution method; format: functional; how it was run: as §1
[3] = biological target: T1, Enoyl-[acyl-carrier-protein] reductase [NADPH] FabI (Staphylococcus aureus) (UniProt Q6GI75); assay: Inhibition of Staphylococcus aureus FabI-mediated reduction of enoyl-ACP preincubated at 1 uM for 30 mins measured after 2 hrs by spectrophotometry
T1 sequence (whole entry): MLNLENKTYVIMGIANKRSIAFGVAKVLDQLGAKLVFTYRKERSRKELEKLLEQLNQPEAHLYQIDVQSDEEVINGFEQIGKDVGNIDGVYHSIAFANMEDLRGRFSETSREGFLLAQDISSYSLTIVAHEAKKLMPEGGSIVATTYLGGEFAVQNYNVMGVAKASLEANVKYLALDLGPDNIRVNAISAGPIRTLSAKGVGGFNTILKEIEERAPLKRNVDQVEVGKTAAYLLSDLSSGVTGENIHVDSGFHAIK
How it was run: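 Spectrophotometric FabI assay in 100 mM sodium ADA buffer, pH 6.5. Enzyme (2400 ng/assay) preincubated 30 min with NADH and compound. Reaction started with crotonoyl CoA. After 2 h at room temperature, NADH oxidation read as the fall in absorbance at 340 nm.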

[4] = tested on: Staphylococcus epidermidis; assay: Antibacterial activity against methicillin-resistant Staphylococcus epidermidis AUCC 704 after 16 to 20 hrs by broth microdilution method; format: functional; how it was run: as §1
[5] = biological target: T2, Enoyl-[acyl-carrier-protein] reductase [NADPH] FabI (Staphylococcus aureus, UniProt Q6GI75); assay: Inhibition of Staphylococcus aureus FabI-mediated reduction of enoyl-ACP preincubated for 30 mins measured after 2 hrs by spectrophotometry
T2 sequence (Q6GI75 whole entry): T1 sequence (whole entry)

[6] = Tmax in Swiss albino CD-1 mouse at 10 mg/kg, po administered as single dose; format: ADME, organism-based; parameters: dose 10 mg/kg, route oral; conditions: in vivo
How it was run: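 Oral gavage, 10 mg/kg single dose, given as a suspension in 0.25% Tween 80 with 0.225% sodium carboxymethyl cellulose. Blood drawn from the retro-orbital plexus into EDTA at set times (sparse sampling, n = 3 per time point). Plasma stored at −20 °C and assayed by LC-MS/MS. Parameters from non-compartmental analysis.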

Staphylococcus aureus [7] = assay: Antibacterial activity against methicillin-resistant Staphylococcus aureus ATCC 33591 infected in Swiss albino CD-1 mouse compound administered orally bid at 1 hr and 4 hrs post infection; format: functional; conditions: ATCC 33591, po
[8] = Metabolic stability in mouse liver mirosomes assessed as compound remaining at 1 uM after 60 mins by LC-MS/MS analysis; format: ADME, tissue-based; conditions: liver microsomes, read-out: Stability
How it was run: (§2)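 Compound tested at 1 µM in mouse liver microsomes (0.3 mg/mL protein) with 1 mM NADPH in KH₂PO₄ buffer, pH 7.4, at 37 °C. Reactions stopped at 0, 15 and 60 min with acetonitrile containing carbamazepine internal standard. Samples centrifuged and the supernatant analysed by LC-MS/MS.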

[9] = AUC in Swiss albino CD-1 mouse at 10 mg/kg, po administered as single dose; format: ADME, organism-based; parameters: dose 10 mg/kg, route oral; conditions: plasma
How it was run: (§3)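 Blood drawn from the retro-orbital plexus into EDTA at set times (sparse sampling, n = 3 per time point). Plasma stored at −20 °C and assayed by LC-MS/MS. Parameters from non-compartmental analysis.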

[10] = Cmax in Swiss albino CD-1 mouse at 10 mg/kg, po administered as single dose; format: ADME, organism-based; parameters: dose 10 mg/kg, route oral; conditions: in vivo; how it was run: as §3
[11] = Half life in Swiss albino CD-1 mouse at 10 mg/kg, po administered as single dose; format: ADME, organism-based; parameters: dose 10 mg/kg, route oral; conditions: in vivo; how it was run: as §3
[12] = Metabolic stability in mouse liver mirosomes assessed as compound remaining at 1 uM after 15 mins by LC-MS/MS analysis; format: ADME, tissue-based; conditions: liver microsomes, read-out: Stability; how it was run: as §2

SMILES	MIC (Staphylococcus aureus [1]) [µg/mL]	MIC (Staphylococcus aureus [2]) [µg/mL]	inhibition [3] [%]	MIC [4] [µg/mL]	IC50 [5] [µM]	Tmax [6] [h]	ED50 (Staphylococcus aureus [7]) [mg/kg]	remaining at 1 h, 1 µM [8] [%]	AUC [9] [ng·h/mL]	Cmax [10] [ng/mL]	half-life [11] [h]	remaining at 0.25 h, 1 µM [12] [%]
O=C1CCc2cc(/C=C/C(=O)N3CC(Oc4nc5ccccc5s4)C3)cnc2N1	> 32	> 32	16	> 32								
O=C1CCc2cc(/C=C/C(=O)N3CC(Oc4ccccc4)C3)cnc2N1	4 (≈ 11.4 µM)	4 (≈ 11.4 µM)	35	16 (≈ 45.8 µM)								
Cc1cc(C2CN(C(=O)/C=C/c3cnc4c(c3)CCC(=O)N4)C2)nc2ccccc12	32 (≈ 80.3 µM)	> 32	84	> 32	0.242							
Cc1c(C2CN(C(=O)/C=C/c3cnc4c(c3)CCC(=O)N4)C2)oc2ccccc12	0.06 (≈ 0.155 µM)	0.06 (≈ 0.155 µM)	96	0.5 (≈ 1.29 µM)	0.141	2	0.9					
CC(=O)Nc1ccc(/C=C/C(=O)N2CC(c3oc4ccccc4c3C)C2)cn1	1 (≈ 2.66 µM)	1 (≈ 2.66 µM)	97	8 (≈ 21.3 µM)	0.161							
Cc1cccc(OCC2CN(C(=O)/C=C/c3cnc4c(c3)CCC(=O)N4)C2)c1	2 (≈ 5.3 µM)	2 (≈ 5.3 µM)	47	2 (≈ 5.3 µM)								
Cc1c(C2CN(C(=O)/C=C/c3cnc4c(c3)CCC(=O)N4)C2)oc2ccc(Cl)cc12	0.25 (≈ 0.593 µM)	0.25 (≈ 0.593 µM)	82	0.5 (≈ 1.19 µM)	0.204	1						
O=C1CCc2cc(/C=C/C(=O)N3CC(COc4ccc5ccccc5c4)C3)cnc2N1	4 (≈ 9.67 µM)	4 (≈ 9.67 µM)	68	> 32	1.41							
Cc1c(C2CN(C(=O)/C=C/c3cnc4c(c3)CNCC(=O)N4)C2)oc2ccccc12	0.25 (≈ 0.621 µM)	0.25 (≈ 0.621 µM)	83	1 (≈ 2.48 µM)	0.384	0.5		76.4	9000	2250	8.5	96.2
Cc1c(C2CN(C(=O)/C=C/c3cnc4c(c3)CN(CCN3CCOCC3)C(=O)N4)C2)oc2ccccc12	1 (≈ 1.99 µM)	1 (≈ 1.99 µM)	105	2 (≈ 3.99 µM)	0.058							
Cc1c(C2CN(C(=O)/C=C/c3cnc4c(c3)CCC(=O)N4)C2)sc2ccccc12	0.125 (≈ 0.31 µM)	0.25 (≈ 0.62 µM)	89	2 (≈ 4.96 µM)	0.709	4						
O=C1CCc2cc(/C=C/C(=O)N3CCC3)cnc2N1	> 32	> 32	15	> 32								
Cc1ccccc1OCC1CN(C(=O)/C=C/c2cnc3c(c2)CCC(=O)N3)C1	0.25 (≈ 0.662 µM)	0.5 (≈ 1.32 µM)	80	1 (≈ 2.65 µM)	0.177	2						
O=C1CCc2cc(/C=C/C(=O)N3CC(Cc4nc5ccccc5s4)C3)cnc2N1	2 (≈ 4.94 µM)	4 (≈ 9.89 µM)	41	2 (≈ 4.94 µM)								
O=C1CCc2cc(/C=C/C(=O)N3CC(c4ccccn4)C3)cnc2N1	4 (≈ 12 µM)	8 (≈ 23.9 µM)	87	16 (≈ 47.8 µM)	0.242							
COc1ccc2oc(C3CN(C(=O)/C=C/c4cnc5c(c4)CCC(=O)N5)C3)c(C)c2c1	0.5 (≈ 1.2 µM)	1 (≈ 2.4 µM)		2 (≈ 4.79 µM)								
O=C1CCc2cc(/C=C/C(=O)N3CC(c4ccccc4)C3)cnc2N1	1 (≈ 3 µM)	2 (≈ 6 µM)	80	2 (≈ 6 µM)	0.488							
Cc1ccc(OCC2CN(C(=O)/C=C/c3cnc4c(c3)CCC(=O)N4)C2)cc1	1 (≈ 2.65 µM)	1 (≈ 2.65 µM)	67	2 (≈ 5.3 µM)	0.921							
O=C1CCc2cc(/C=C/C(=O)N3CC(OCc4ccccc4)C3)cnc2N1	1 (≈ 2.75 µM)	2 (≈ 5.5 µM)	69	2 (≈ 5.5 µM)	0.376							
O=C1CCc2cc(/C=C/C(=O)N3CC(COc4ccc(F)cc4)C3)cnc2N1	0.25 (≈ 0.655 µM)	0.5 (≈ 1.31 µM)	92	1 (≈ 2.62 µM)	0.316	2						
Cc1c(C2CN(C(=O)/C=C/c3cnc4c(c3)NCCC(=O)N4)C2)oc2ccccc12	0.25 (≈ 0.621 µM)	0.5 (≈ 1.24 µM)	92	1 (≈ 2.48 µM)	0.316							
Cc1c(C2CN(C(=O)/C=C/c3cnc4c(c3)CN(C)CC(=O)N4)C2)oc2ccccc12	0.25 (≈ 0.6 µM)	0.25 (≈ 0.6 µM)	99	0.5 (≈ 1.2 µM)	0.112			6.6				25.6
Cc1c(C2CN(C(=O)/C=C/c3cnc4c(c3)CN(CCN3CCOCC3)CC(=O)N4)C2)oc2ccccc12	1 (≈ 1.94 µM)	1 (≈ 1.94 µM)	100	2 (≈ 3.88 µM)	0.289							
CC(=O)NC[C@H]1CN(c2ccc(N3CCOCC3)c(F)c2)C(=O)O1 [LINEZOLID]							2.8					
Cc1c(CN(C)C(=O)/C=C/c2cnc3c(c2)CCC(=O)N3)oc2ccccc12 [AFN-1252]	0.008 (≈ 0.0213 µM)	0.008 (≈ 0.0213 µM)	100	0.008 (≈ 0.0213 µM)	0.029	1		17.5	2200	440	1.84	55.4
O=C1CCc2cc(/C=C/C(=O)N3CC(c4nc5ccccc5s4)C3)cnc2N1	0.25 (≈ 0.64 µM)	0.25 (≈ 0.64 µM)	83	1 (≈ 2.56 µM)	0.373	2						
O=C1CCc2cc(/C=C/C(=O)N3CC(COc4ccccc4F)C3)cnc2N1	1 (≈ 2.62 µM)	1 (≈ 2.62 µM)	99	2 (≈ 5.24 µM)	0.378							
O=C1CCc2cc(/C=C/C(=O)N3CC(COc4cccc(F)c4)C3)cnc2N1	1 (≈ 2.62 µM)	2 (≈ 5.24 µM)	89	2 (≈ 5.24 µM)	0.438							
Cc1c(C2CN(C(=O)/C=C/c3ccc(NC(=O)Cn4ccnn4)nc3)C2)oc2ccccc12	> 32	> 32	66	> 32	0.843							
O=C1CCc2cc(/C=C/C(=O)N3CC(COc4ccccc4)C3)cnc2N1	0.25 (≈ 0.688 µM)	0.25 (≈ 0.688 µM)	81	1 (≈ 2.75 µM)	0.265							
